Test results published in ChEMBL document CHEMBL1152771, “Identification of Shc Src homology 2 domain-binding peptoid-peptide hybrids” (J Med Chem, 2009).
Each block holds one molecule with its values, some of them ahead of it. *1 amine or outer side, *2 acyl side, *3 side chain or, on linkers, in order; H or OH if unused. Where a SMILES comes first, the peptide text is derived from it. [ ]: non-standard residue; d: D form. The star is where a group is joined. X2 = O=C(c1cc(N=C=S)ccc1-c1c2ccc(=O)cc-2oc2cc(O)ccc12)*; Gly(N-but-3-enyl) = O=C(CN(CCC=[*:3])[*:1])[*:2]; X5 = C=CCN([C@@H](CC(C)C)C(=O)[*:2])[*:1]; pY = N[C@@H](Cc1ccc(OP(=O)(O)O)cc1)C(=O)O; 3Amb = NCc1cccc(C(=O)O)c1; NH(but-3-enyl) = C=CCCN*; Ahx = NCCCCCC(=O)O; Ava = NCCCCC(=O)O; GABA = NCCCC(=O)O; NHAllyl = C=CCN*

Tests used:
[1] = target: T1, SHC-transforming protein 1 (Homo sapiens, UniProt P29353); assay: Displacement of FITC-tagged NH-(CH2)4-CO-phospho-tyrosine-glutamine-glycine-leucine-serine-amide from Shc Src homology 2 domain by fluorescence anisotropy competition assay
T1 sequence (P29353 whole entry): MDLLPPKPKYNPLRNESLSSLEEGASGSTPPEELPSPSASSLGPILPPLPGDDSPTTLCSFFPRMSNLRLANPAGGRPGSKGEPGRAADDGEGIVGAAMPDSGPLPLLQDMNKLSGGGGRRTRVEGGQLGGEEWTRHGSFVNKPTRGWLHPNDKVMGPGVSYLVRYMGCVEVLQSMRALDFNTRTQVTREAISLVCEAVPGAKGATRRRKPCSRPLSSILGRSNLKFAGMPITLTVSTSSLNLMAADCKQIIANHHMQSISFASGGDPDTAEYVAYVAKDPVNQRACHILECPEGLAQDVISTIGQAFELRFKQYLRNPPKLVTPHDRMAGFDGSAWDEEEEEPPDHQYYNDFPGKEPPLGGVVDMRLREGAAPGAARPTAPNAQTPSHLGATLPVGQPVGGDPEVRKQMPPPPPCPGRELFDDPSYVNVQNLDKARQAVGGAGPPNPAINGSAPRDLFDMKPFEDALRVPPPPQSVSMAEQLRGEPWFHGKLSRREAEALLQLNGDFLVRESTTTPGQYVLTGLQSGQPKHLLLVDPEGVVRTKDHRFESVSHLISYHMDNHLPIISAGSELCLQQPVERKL
Outline: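 Competition FA: preformed complex of 2 μM Shc SH2 domain protein and 10 nM FITC reference peptide in 10 mM HEPES, 150 mM NaCl pH 7.5 with 10% (v/v) DMSO; unlabeled competitors serially diluted from 500 μM. Excitation 485 nm, parallel/perpendicular emission 535 nm. Fractional binding from anisotropy; IC50 where spline (order three, three knots) reached one half.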

[2] = target: T1, SHC-transforming protein 1; assay: Binding affinity to Shc Src homology 2 domain by fluorescence anisotropy
Outline: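 Direct binding: 5 nM N-terminal fluorescein-labelled peptide in 10 mM HEPES, 150 mM NaCl pH 7.5 with 10% (v/v) DMSO; Shc SH2 protein serially diluted from 100 μM. Excitation 485 nm, parallel and perpendicular emission at 535 nm. Kd from fitting anisotropy versus protein concentration to a single-site binding model.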

SMILES: CC(=O)N[C@@H](Cc1ccc(OP(=O)(O)O)cc1)C(=O)N[C@@H](CCC(N)=O)C(=O)N(CCCCC#N)CC(=O)N[C@@H](CC(C)C)C(N)=O
IC50 [1]: 44 µM

SMILES: CC(=O)N[C@@H](Cc1ccc(OP(=O)(O)O)cc1)C(=O)N[C@@H](CCC(N)=O)C(=O)N(CCC(C)C)CC(=O)N[C@@H](CC(C)C)C(N)=O (HELM PEPTIDE1{[ac].[O=C([C@H](Cc1ccc(OP(=O)(O)O)cc1)N[*:1])[*:2]].Q.[CC(C)CCN(CC(=O)[*:2])[*:1]].L.[am]}$$$$V2.0)
IC50 [1]: 17 µM

SMILES: CC(=O)N[C@@H](Cc1ccc(OP(=O)(O)O)cc1)C(=O)N[C@@H](CCC(N)=O)C(=O)N(CCCC(F)(F)F)CC(=O)N[C@@H](CC(C)C)C(N)=O
IC50 [1]: 23 µM

SMILES: C=CCNC(=O)[C@H](CC(C)C)NC(=O)CNC(=O)[C@H](CCC(N)=O)NC(=O)[C@H](Cc1ccc(OP(=O)(O)O)cc1)N(CC=C)C(C)=O
IC50 [1]: 450 µM

SMILES: C=CCCCCN(CC(=O)N[C@@H](CC(C)C)C(N)=O)C(=O)[C@H](CCC(N)=O)NC(=O)[C@H](Cc1ccc(OP(=O)(O)O)cc1)NC(C)=O
IC50 [1]: 14 µM

SMILES: C=CCCNC(=O)[C@H](CO)NC(=O)[C@H](CC(C)C)NC(=O)CN(CCC=C)C(=O)[C@H](CCC(N)=O)NC(=O)[C@H](Cc1ccc(OP(=O)(O)O)cc1)NC(C)=O (Ac-[pY]Q[Gly(N-but-3-enyl)]LS-{NH(but-3-enyl)})
IC50 [1]: 8 µM

Kd [2]: 5 µM
SMILES: CC(C)C[C@H](NC(=O)CNC(=O)[C@H](CCC(N)=O)NC(=O)[C@H](Cc1ccc(OP(=O)(O)O)cc1)NC(=O)c1cccc(CNC(=O)c2cc(N=C=S)ccc2-c2c3ccc(=O)cc-3oc3cc(O)ccc23)c1)C(=O)N[C@@H](CO)C(N)=O ({X2-3Amb}-[pY]QGLS-NH2)

SMILES: CC(=O)N[C@@H](Cc1ccc(OP(=O)(O)O)cc1)C(=O)N[C@@H](CCC(N)=O)C(=O)N(CCCCF)CC(=O)N[C@@H](CC(C)C)C(N)=O
IC50 [1]: 40 µM

SMILES: C=CCCCN(CC(=O)N[C@@H](CC(C)C)C(N)=O)C(=O)[C@H](CCC(N)=O)NC(=O)[C@H](Cc1ccc(OP(=O)(O)O)cc1)NC(C)=O
IC50 [1]: 16 µM

SMILES: CCOCCN(CC(=O)N[C@@H](CC(C)C)C(N)=O)C(=O)[C@H](CCC(N)=O)NC(=O)[C@H](Cc1ccc(OP(=O)(O)O)cc1)NC(C)=O (HELM PEPTIDE1{[ac].[O=C([C@H](Cc1ccc(OP(=O)(O)O)cc1)N[*:1])[*:2]].Q.[CCOCCN(CC(=O)[*:2])[*:1]].L.[am]}$$$$V2.0)
IC50 [1]: 33 µM

SMILES: C=CCNC(=O)[C@H](CO)NC(=O)[C@H](CC(C)C)N(CC=C)C(=O)CNC(=O)[C@H](CCC(N)=O)NC(=O)[C@H](Cc1ccc(OP(=O)(O)O)cc1)NC(C)=O (Ac-[pY]QG[X5]S-NHAllyl)
IC50 [1]: 353 µM

SMILES: C=CCNC(=O)[C@H](CO)NC(=O)[C@H](CC(C)C)NC(=O)CNC(=O)[C@H](CCC(N)=O)NC(=O)[C@H](Cc1ccc(OP(=O)(O)O)cc1)N(CC=C)C(C)=O (HELM PEPTIDE1{[ac].[C=CCN([C@@H](Cc1ccc(OP(=O)(O)O)cc1)C(=O)[*:2])[*:1]].Q.G.L.S.[C=CCN[*:1]]}$$$$V2.0)
IC50 [1]: 41 µM

SMILES: CCSCCN(CC(=O)N[C@@H](CC(C)C)C(N)=O)C(=O)[C@H](CCC(N)=O)NC(=O)[C@H](Cc1ccc(OP(=O)(O)O)cc1)NC(C)=O
IC50 [1]: 34 µM

SMILES: C=CCN(CC(=O)N[C@@H](CC(C)C)C(N)=O)C(=O)[C@H](CCC(N)=O)NC(=O)[C@H](Cc1ccc(OP(=O)(O)O)cc1)NC(C)=O (HELM PEPTIDE1{[ac].[O=C([C@H](Cc1ccc(OP(=O)(O)O)cc1)N[*:1])[*:2]].Q.[C=CCN(CC(=O)[*:2])[*:1]].L.[am]}$$$$V2.0)
IC50 [1]: 26.6 µM

Kd [2]: 8.9 µM
SMILES: CC(C)C[C@H](NC(=O)CNC(=O)[C@H](CCC(N)=O)NC(=O)[C@H](Cc1ccc(OP(=O)(O)O)cc1)NC(=O)[C@H](CC(C)C)NC(=O)CCCCNC(=O)c1cc(N=C=S)ccc1-c1c2ccc(=O)cc-2oc2cc(O)ccc12)C(=O)N[C@@H](CO)C(N)=O ({X2-Ava}-L[pY]QGLS-NH2)

Kd [2]: 0.35 µM
SMILES: CC(C)C[C@H](NC(=O)CNC(=O)[C@H](CCC(N)=O)NC(=O)[C@H](Cc1ccc(OP(=O)(O)O)cc1)NC(=O)CCCCNC(=O)c1cc(N=C=S)ccc1-c1c2ccc(=O)cc-2oc2cc(O)ccc12)C(=O)N[C@@H](CO)C(N)=O ({X2-Ava}-[pY]QGLS-NH2)

SMILES: CC(=O)N[C@@H](Cc1ccc(OP(=O)(O)O)cc1)C(=O)N[C@@H](CCC(N)=O)C(=O)NCC(=O)N[C@@H](CC(C)C)C(N)=O (HELM PEPTIDE1{[ac].[O=C([C@H](Cc1ccc(OP(=O)(O)O)cc1)N[*:1])[*:2]].Q.G.L.[am]}$$$$V2.0)
IC50 [1]: 248 µM

SMILES: CC(C)C[C@H](NC(=O)CNC(=O)[C@H](CCC(N)=O)NC(=O)[C@H](Cc1ccc(OP(=O)(O)O)cc1)NC(=O)[C@H](CC(C)C)NC(=O)CCNC(=O)c1cc(N=C=S)ccc1-c1c2ccc(=O)cc-2oc2cc(O)ccc12)C(=O)N[C@@H](CO)C(N)=O (HELM PEPTIDE1{[O=C(c1cc(N=C=S)ccc1-c1c2ccc(=O)cc-2oc2cc(O)ccc12)[*:2]].[bAla].L.[O=C([C@H](Cc1ccc(OP(=O)(O)O)cc1)N[*:1])[*:2]].Q.G.L.S.[am]}$$$$V2.0)
Kd [2]: 7.6 µM

SMILES: CC(C)C[C@H](NC(=O)CNC(=O)[C@H](CCC(N)=O)NC(=O)[C@H](Cc1ccc(OP(=O)(O)O)cc1)NC(=O)c1cc(N=C=S)ccc1-c1c2ccc(=O)cc-2oc2cc(O)ccc12)C(=O)N[C@@H](CO)C(N)=O (HELM PEPTIDE1{[O=C(c1cc(N=C=S)ccc1-c1c2ccc(=O)cc-2oc2cc(O)ccc12)[*:2]].[O=C([C@H](Cc1ccc(OP(=O)(O)O)cc1)N[*:1])[*:2]].Q.G.L.S.[am]}$$$$V2.0)
Kd [2]: 12.4 µM

Kd [2]: 8.6 µM
SMILES: CC(C)C[C@H](NC(=O)CNC(=O)[C@H](CCC(N)=O)NC(=O)[C@H](Cc1ccc(OP(=O)(O)O)cc1)NC(=O)[C@H](CC(C)C)NC(=O)CCCNC(=O)c1cc(N=C=S)ccc1-c1c2ccc(=O)cc-2oc2cc(O)ccc12)C(=O)N[C@@H](CO)C(N)=O ({X2-GABA}-L[pY]QGLS-NH2)

SMILES: C=CCNC(=O)[C@H](CC(C)C)N(CC=C)C(=O)CNC(=O)[C@H](CCC(N)=O)NC(=O)[C@H](Cc1ccc(OP(=O)(O)O)cc1)NC(C)=O
IC50 [1]: 81 µM

Kd [2]: 4.7 µM
SMILES: CC(C)C[C@H](NC(=O)CNC(=O)[C@H](CCC(N)=O)NC(=O)[C@H](Cc1ccc(OP(=O)(O)O)cc1)NC(=O)CCCCCNC(=O)c1cc(N=C=S)ccc1-c1c2ccc(=O)cc-2oc2cc(O)ccc12)C(=O)N[C@@H](CO)C(N)=O ({X2-Ahx}-[pY]QGLS-NH2)

SMILES: CC#CCN(CC(=O)N[C@@H](CC(C)C)C(N)=O)C(=O)[C@H](CCC(N)=O)NC(=O)[C@H](Cc1ccc(OP(=O)(O)O)cc1)NC(C)=O
IC50 [1]: 83 µM

SMILES: CCCN(CC(=O)N[C@@H](CC(C)C)C(N)=O)C(=O)[C@H](CCC(N)=O)NC(=O)[C@H](Cc1ccc(OP(=O)(O)O)cc1)NC(C)=O (HELM PEPTIDE1{[ac].[O=C([C@H](Cc1ccc(OP(=O)(O)O)cc1)N[*:1])[*:2]].Q.[CCCN(CC(=O)[*:2])[*:1]].L.[am]}$$$$V2.0)
IC50 [1]: 25.7 µM

Kd [2]: 7.2 µM
SMILES: CC(C)C[C@H](NC(=O)CNC(=O)[C@H](CCC(N)=O)NC(=O)[C@H](Cc1ccc(OP(=O)(O)O)cc1)NC(=O)CCCNC(=O)c1cc(N=C=S)ccc1-c1c2ccc(=O)cc-2oc2cc(O)ccc12)C(=O)N[C@@H](CO)C(N)=O ({X2-GABA}-[pY]QGLS-NH2)

SMILES: CC(=O)N[C@@H](Cc1ccc(OP(=O)(O)O)cc1)C(=O)N[C@@H](CCC(N)=O)C(=O)N(CC(=O)N[C@@H](CC(C)C)C(N)=O)Cc1ccccc1 (HELM PEPTIDE1{[ac].[O=C([C@H](Cc1ccc(OP(=O)(O)O)cc1)N[*:1])[*:2]].Q.[O=C(CN(Cc1ccccc1)[*:1])[*:2]].L.[am]}$$$$V2.0)
IC50 [1]: 18.9 µM

SMILES: CC(=O)NCCCCC(=O)N[C@@H](Cc1ccc(OP(=O)(O)O)cc1)C(=O)N[C@@H](CCC(N)=O)C(=O)NCC(=O)N[C@@H](CC(C)C)C(=O)N[C@@H](CO)C(N)=O (HELM PEPTIDE1{[ac].[O=C(CCCCN[*:1])[*:2]].[O=C([C@H](Cc1ccc(OP(=O)(O)O)cc1)N[*:1])[*:2]].Q.G.L.S.[am]}$$$$V2.0)
Kd [1]: 158 µM

SMILES: CC(=O)N[C@@H](Cc1ccc(OP(=O)(O)O)cc1)C(=O)N[C@@H](CCC(N)=O)C(=O)N(CCCC(C)C)CC(=O)N[C@@H](CC(C)C)C(N)=O
IC50 [1]: 29 µM

SMILES: COCCN(CC(=O)N[C@@H](CC(C)C)C(N)=O)C(=O)[C@H](CCC(N)=O)NC(=O)[C@H](Cc1ccc(OP(=O)(O)O)cc1)NC(C)=O (HELM PEPTIDE1{[ac].[O=C([C@H](Cc1ccc(OP(=O)(O)O)cc1)N[*:1])[*:2]].Q.[COCCN(CC(=O)[*:2])[*:1]].L.[am]}$$$$V2.0)
IC50 [1]: 56 µM

SMILES: CCC#CCN(CC(=O)N[C@@H](CC(C)C)C(N)=O)C(=O)[C@H](CCC(N)=O)NC(=O)[C@H](Cc1ccc(OP(=O)(O)O)cc1)NC(C)=O
IC50 [1]: 17 µM

SMILES: CCN(CC(=O)N[C@@H](CC(C)C)C(N)=O)C(=O)[C@H](CCC(N)=O)NC(=O)[C@H](Cc1ccc(OP(=O)(O)O)cc1)NC(C)=O (HELM PEPTIDE1{[ac].[O=C([C@H](Cc1ccc(OP(=O)(O)O)cc1)N[*:1])[*:2]].Q.[CCN(CC(=O)[*:2])[*:1]].L.[am]}$$$$V2.0)
IC50 [1]: 19 µM
